GSK3A inh = blocks human GSK-3 alpha kinase; inhibition, % at 10 µM; AID 2650; ADP-Glo luminescence, 60 min; P49840; actives 0.1% (n = 320,000);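 active means more than half of replicates show inhibition above 20%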;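 further: GST-tagged GSK-3 alpha with peptide substrate and 25 µM ATP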
MEKK2 mut-MEK5 = signal of MEK5 binding to mutant human MEKK2 PB1 domain | bead flow cytometry, Alexa488-MEK5 binding to MEKK2 mutant | actives 0.35% (n = 290,000) | percent response, % at 10 µM; in the data active means percent response above about 24%, passing the limit was not always enough
MEKK3 PB1 HTS = raises or lowers MEK5 binding to the human MEKK3 PB1 domain; bead-based flow cytometry, Alexa488-MEK5 binding to MEKK3; actives lie on both sides; 0 = blocked by unlabeled MEK5, 100 = vehicle; binding response (% of control), % at 10 µM; actives 1.4% (n = 290,000);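 active means binding response more than 3 SD above or below the average of its plate-row segment, actives on both sides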;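 further: Alexa488 bead fluorescence after subtracting the streptavidin-only scavenger bead signal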
Target sequence (Q99759 whole entry, looked up, the tested form may be a part): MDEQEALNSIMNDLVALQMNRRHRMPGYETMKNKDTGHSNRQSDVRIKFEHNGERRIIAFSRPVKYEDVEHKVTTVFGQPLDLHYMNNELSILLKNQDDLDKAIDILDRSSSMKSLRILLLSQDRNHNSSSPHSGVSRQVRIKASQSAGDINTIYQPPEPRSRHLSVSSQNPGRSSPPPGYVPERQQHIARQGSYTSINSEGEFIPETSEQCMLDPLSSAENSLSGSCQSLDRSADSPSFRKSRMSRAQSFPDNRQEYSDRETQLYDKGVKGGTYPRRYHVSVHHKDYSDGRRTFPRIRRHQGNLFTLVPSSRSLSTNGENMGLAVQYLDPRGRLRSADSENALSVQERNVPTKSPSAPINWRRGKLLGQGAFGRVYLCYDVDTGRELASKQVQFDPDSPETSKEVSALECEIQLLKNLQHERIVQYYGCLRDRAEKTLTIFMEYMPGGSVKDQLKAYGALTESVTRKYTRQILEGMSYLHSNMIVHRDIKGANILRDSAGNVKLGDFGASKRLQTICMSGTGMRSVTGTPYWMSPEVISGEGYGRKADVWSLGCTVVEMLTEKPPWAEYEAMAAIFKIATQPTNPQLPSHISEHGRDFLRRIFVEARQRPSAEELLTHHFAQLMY
STK33 kinase inh = blocks human STK33 kinase activity | inhibition, % at 10 µM | purified STK33, MBP phosphorylation, ADP-Glo luminescence | Q9BYT3 | actives 0.073% (n = 320,000);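 active means inhibition at or above 25%, using the most active replicate where run in duplicate; inactive means inhibition below 25%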
MEKK2 WT-MEK5 = raises or lowers MEK5 binding to wildtype human MEKK2 PB1 domain. Q9Y2U5. bead flow cytometry, Alexa488-MEK5 binding to MEKK2 WT; actives lie on both sides. binding response (% of control), % at 10 µM. actives 1.1% (n = 290,000); in the data active means binding response below about 67% or above about 130%
GSK3beta inhib = human GSK3beta kinase inhibition. activity score (negative = inhibition), % at 10 µM. GST-GSK3beta kinase, ADP-Glo luminescence, 60 min; active compounds read low. P49841. AID 2097. actives 0.038% (n = 300,000);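 active means more than half of replicate wells score below -50%, meaning over 50% inhibition versus plate controls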
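Assay system: GST-fused GSK3beta enzyme, cell-free / Medium: Tris pH 7.5 buffer with MgCl2, DTT, BSA, heparin / Also added: peptide substrate plus 25 µM ATP (final) / Compound: 10 µM single point / Timing: kinase reaction with compound 60 min at room temperature / Detection: ADP-Glo luminescence / Benchmarks: DMSO neutral wells and GW8510 at 20 µM as positive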
MEKK2wt confirm = raises or lowers MEK5 binding to wildtype human MEKK2, retest | shares compounds with MEKK3 PB1 HTS | bead flow cytometry, Alexa488-MEK5 binding to MEKK2 WT; actives lie on both sides | binding response (% of control), % at 10 µM | actives 2.4% (n = 5,900) | AID 1892; in the data active means binding response below about 16% or above about 210%; inactive means in between
MEKK2mut-MEK5 = signal of MEK5 binding to mutant human MEKK2, retest; percent response, % at 10 µM; AID 1893; shares compounds with MEKK3 PB1 HTS; bead flow cytometry, Alexa488-MEK5 binding to MEKK2 mutant; actives 2% (n = 5,900); in the data active means percent response mostly above about 71%, no sharp cut-off; inactive means mostly below about 38%;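 further: higher means compound restores mutant binding toward wildtype level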
MEKK3 confirm = confirmation of inhibitors of MEK5 binding to human MEKK3; shares compounds with MEKK3 PB1 HTS; AID 1894; bead flow cytometry, Alexa488-MEK5 binding to MEKK3; active compounds read low; actives 1.8% (n = 5,900); binding response (% of control), % at 10 µM;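 active means binding response below 72% of control, or above a set upper limit, though filed actives all read lower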;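 further: lower values mean stronger disruption of MEK5 binding to MEKK3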
Numbers stand for hits; 0 = inactive; - = no result shown; [ ] = another dose, or the depositor's remark. This is a sample that favours compounds with a hit; in the whole collection about 2.1% have one here.

SMILES	GSK3A inh	MEKK2 mut-MEK5	MEKK3 PB1 HTS	STK33 kinase inh	MEKK2 WT-MEK5	GSK3beta inhib	MEKK2wt confirm	MEKK2mut-MEK5	MEKK3 confirm
CCCOP(=O)(c1ccccc1)c1ccccc1	0	0	141	0	0	0	0	0	0
CCOc1ccc(NC(=O)CN2CCN(CC(=O)Nc3cc(OC)cc(OC)c3)CC2)cc1	0	25	0	0	0	-	0	0	0
CC1Cc2ccccc2N1C(=O)CO/N=C/c1ccccc1OC(F)F (stereo not given)	0	0	10.0[inhibitor]	0	0	0	0	0	0
COc1ccc(S(=O)(=O)Nc2ccc3c(c2)C(=O)N([C@H](C)CO)C[C@H](C)[C@@H](CN(C)C(=O)Nc2ccc4c(c2)OCO4)O3)cc1	0	-	-	0	-	-	-	-	-
COc1ccc(C)cc1NC(=O)CNc1ccccc1CN(C)C1CCCCC1	0	0	0	0	0	0	-	-	-
CCOC(=O)c1cnn(CCOC(=O)C(C)(C)C)c1NC(=O)C(C)(C)C	0	0	2.0[inhibitor]	0	0.0[inhibitor]	0	0	0	0
CC1CN(CCCCOc2ccc(C(C)C)cc2)CC(C)O1 (stereo not given)	0	0	2.0[inhibitor]	0	2.0[inhibitor]	0	0	0	0
N#Cc1ccccc1COC(=O)c1cccc(S(=O)(=O)N2CCCC2)c1	0	-	-	0	-	-	-	-	-
COC(=O)c1cc(OC)c(OC)cc1NC(=O)CN1CCCCC1	0	0	-1.0[inhibitor]	0	-4.0[inhibitor]	0	0	0	0
Cc1ccc(/C=C\c2nccc3c2[nH]c2ccccc23)cc1	0	0	0	0	174.0	0	0	0	0
Nc1ccc(Oc2cccc(Oc3ccc(N)cc3)c2)cc1	-	0	0	0	0	0	-	-	-
O=[N+]([O-])c1ccc(O)c(C(C#Cc2ccccc2)N2CCOCC2)c1 (stereo not given)	0	0	67[inhibitor]	0	0	0	0	0	0
Cc1ccc(S(=O)(=O)n2ccc3c(OCCOCCNCc4ccc(F)cc4)cccc32)cc1	0	54.0	0	0	225.0	0	0	0	0
O=c1c2ccccc2cnn1CCOc1cccc(Br)c1	0	0	0	0	0	0	-	-	-
Cc1cc(/C=C2\C(=O)NN(c3ccccc3)C2=O)c(C)n1-c1ccccc1O	0	0	36[inhibitor]	0	32[inhibitor]	0	0	0	0
CN1CCN(CCNC(=O)Cn2c(=O)c3cccn3c3ccc(F)cc32)CC1	0	0	0	0	0	0	-	-	-
Cc1cc(N2CCN(C)CC2)nc2ccc(NC(=S)NCCCN3CCc4ccccc4C3)cc12	0	0	0	0	173	0	0	0	0
Cn1cccc1C(=O)OCC(=O)NC1CCS(=O)(=O)C1 (stereo not given)	0	0	0	0	0	0	-	-	-
Cc1n[nH]c(=S)n1/N=C/c1ccc(OCc2ccc(Cl)cc2)cc1	0	0	0	0	0	0	-	-	-
Cn1cccc1CC(=O)NNC(=O)Nc1cccc(Cl)c1	-	0	129	0	0	0	0	0	0
CCOc1ccc2nc(N(CCCN(C)C)C(=O)c3ccc4c(c3)CCCC4)sc2c1	0	26.0	0	0	158.0	0	0	0	0
CCOc1ccc(Oc2c(/C=N/NC(C)=O)c(C)nn2-c2ccccc2)cc1	0	0	0	0	0	0	-	-	-
CCN(c1ccccc1)S(=O)(=O)c1ccc(C(=O)N(CCCN(C)C)c2nc3c(C)cccc3s2)cc1	0	0	0	0	154.0	0	0	0	0
CC(C)c1ccccc1-n1c(SCC(=O)N2CCc3ccccc3C2)nc2ccccc2c1=O	0	0	155	0	0	0	0	0	0
O=C1c2ccccc2-c2onc3ccc(NCc4ccco4)c1c23	0	0	52.0[inhibitor]	0	53.0[inhibitor]	0	0	0	59.0
SMILES	GSK3A inh	MEKK2 mut-MEK5	MEKK3 PB1 HTS	STK33 kinase inh	MEKK2 WT-MEK5	GSK3beta inhib	MEKK2wt confirm	MEKK2mut-MEK5	MEKK3 confirm
Cn1c(=O)oc2cc(S(=O)(=O)NCc3ccc(Cl)cc3)ccc21	0	0	0.0[inhibitor]	0	-6.0[inhibitor]	0	0	0	0
O=C(COc1cccc2cccnc12)N/N=C/c1ccccc1O	0	0	0	0	0	0	-	-	-
Cc1ccc(CNC(=O)Cn2ccc3ccccc3c2=O)o1	0	0	0.0[inhibitor]	0	-3.0[inhibitor]	0	0	0	0
Cc1c(N2C(=O)C(=O)/C(=C(/O)c3ccc(Cl)cc3)C2c2ccccc2)c(=O)n(-c2ccccc2)n1C (stereo not given)	0	0	135	0	0	0	0	0	0
c1ccc(N2CCN(c3nc(NCc4ccco4)c4ccccc4n3)CC2)cc1	0	0	0	0	145	0	0	0	0
COc1ccc(C(C)NC(=O)CC23CC4CC(CC(C4)C2)C3)cc1 (stereo not given)	0	0	0	0	0	0	-	-	-
Cc1cc(/C=C2/C(=O)NN(c3ccccc3)C2=O)c(C)n1-c1ccc(O)cc1	0	0	0	0	0	0	-	-	-
O=C(O)CCCC(=O)Nc1ccccc1SCCS(=O)(=O)c1ccc(Cl)cc1	0	0	0	0	0	0	-	-	-
COc1ccc(C(C(=O)OC(C)CN(C)C)c2ccccc2)cc1 (stereo not given)	0	25	0	0	0	0	0	0	45
CS(=O)(=O)N(CC(=O)NCc1cccnc1)C1CCCCC1	0	0	0	0	0	0	-	-	-
C[C@H](NC(=O)C1CC(=O)N(c2ccc(F)cc2)C1)C(=O)N1CCCCC1 (stereo not given in full)	0	0	0	0	0	0	-	-	-
CN1CCN(CC(O)COc2ccc(C34CC5CC(CC(C5)C3)C4)cc2)CC1 (stereo not given)	-	56	0	-	235	-	0	81	0
COc1ccc([C@H]2CC(=O)C=C(c3ccc(CNC(=O)OC(C)(C)C)cc3)C2)cc1	0	-	-	0	-	-	-	-	-
C[C@H](CO)N1C[C@H](C)[C@@H](CN(C)S(=O)(=O)c2ccc(F)cc2)Oc2c(NC(=O)Cc3ccccc3)cccc2C1=O	0	-	-	0	-	-	-	-	-
O=C(Cc1cccs1)NCCc1ccc(Cl)cc1	0	0	0	0	0	0	-	-	-
Cc1ccc(NC(=O)CN(C)C(=O)c2ccc(Sc3nncn3C)c([N+](=O)[O-])c2)cc1	0	-	-	0	-	-	-	-	-
CC(=O)Nc1ccc(S(=O)(=O)N2CCN(c3nc(NC4CCCC4)c4ccccc4n3)CC2)cc1	0	0	0	0	163.0	0	0	0	0
COc1cccc(N/C(SCc2ccccc2C)=C(/C#N)C(=O)NCc2cccs2)c1	0	0	130	0	0	0	0	0	0
O=C1CC(c2ccc3c(c2)OCCO3)Oc2ccc([N+](=O)[O-])cc21 (stereo not given)	0	0	0	0	134	0	0	0	0
COc1ccc(S(=O)(=O)N2CCC3(CC2)OCCN3S(=O)(=O)c2ccc(C)cc2)cc1OC	0	-	-	0	-	0	-	-	-

Bioassay records from PubChem BioAssay.
